Data as given in ChEMBL document CHEMBL4825662 (J Med Chem, 2021).
≈ marks a conversion by molar mass, not a printed value.

Assays:
[1] = Intrinsic clearance in human liver microsomes preincubated followed by NADPH addition and measured up to 45 mins by LC-MS/MS analysis; assay type: ADME, Microsome
[2] = Half life in Sprague-Dawley rat at 10 mg/kg, po measured after 0.25 to 24 hrs by UHPLC-TOF method; assay type: ADME, organism-based; conditions: in vivo, time 0.25-24 hrs
[3] = Tmax in CD1 mouse at 5 mg/kg, po measured after 0.083 to 24 hrs by UHPLC-TOF method; assay type: ADME, organism-based; conditions: in vivo, time 0.083-24 hrs
In short: (§1)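 Male CD-1 mice, acclimatized and individually housed, dosed IV and PO as amorphous-solid suspension. Terminal cardiac-puncture blood into heparinized tubes on wet ice, centrifuged at 4 °C within 15 min; plasma snap-frozen at −20 °C. IV arm sampled 2 min–24 h, oral arm 5 min–24 h. Plasma analysed by UHPLC-quadrupole-TOF MS.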

[4] = Cmax in Sprague-Dawley rat at 10 mg/kg, po measured after 0.02 to 24 hrs by UHPLC-TOF method; assay type: ADME, organism-based; set-up: route oral, dose 10 mg/kg, time 0.02-24 hrs; conditions: in vivo
[5] = Cmax in CD1 mouse at 5 mg/kg, po measured after 0.03 to 24 hrs by UHPLC-TOF method; assay type: ADME, organism-based; set-up: route oral, time upper 24 hrs, time lower 0.03 hrs, dose 5 mg/kg; conditions: in vivo
[6] = Cmax in Sprague-Dawley rat at 5 mg/kg, po administered via gavage measured after 0.02 to 24 hrs by tandem liquid chromatography/mass spectrometry; assay type: ADME, organism-based; set-up: route oral, dose 5 mg/kg, time upper 24 hrs, time lower 0.02 hrs; conditions: in vivo
In short: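 Male Sprague–Dawley rats weighing 200–250 g, 3 per route, were used. The i.v. bolus was 1 mg/kg at 1 mg/mL in 40:60 dimethylacetamide/saline. Oral gavage doses were 5 or 10 mg/kg at 5 mg/mL in 1% methyl cellulose with 0.1% Tween 80. Heparinized blood was taken at 0.02–24 h (ten time points). Plasma was analyzed by LC-MS/MS after acetonitrile precipitation.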

[7] = Oral bioavailability in CD1 mouse at 5 mg/kg measured after 0.03 to 24 hrs by UHPLC-TOF method; assay type: ADME, organism-based; conditions: in vivo, time 0.03-24 hrs; in short: as §1
[8] = Cytotoxicity against human HepG2 cells by MTT assay; assay type: cell-based
In short: (§2)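 Viability was assessed by MTT after culture with compound at 0.01 nM to 100 μM, run in parallel with plaque reduction assays. Values are the average of at least two testing occasions.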

[9] = Efflux ratio of apparent permeability in MDCK-MDR1 cells at 10 uM measured at 60 mins by LC-MS/MS analysis; assay type: ADME, cell-based, Canis lupus familiaris; conditions: dog
[10] = system: Human orthopneumovirus; assay: Antiviral activity against Respiratory syncytial virus A2 infected in human Huh7 cells by Plaque reduction assay; assay type: functional, organism-based; conditions: A2, Huh-7
In short: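 Huh-7 cells were infected with RSV strain A2 in the presence of compound. Values are the average of at least two testing occasions.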

[11] = Volume of distribution at steady state in Sprague-Dawley rat at 1 mg/kg, iv administered […] measured after 0.02 to 24 hrs by tandem liquid chromatography/mass spectrometry; assay type: ADME, organism-based; conditions: in vivo, time 0.02-24 hrs, read-out: Vdss
In short: (§3)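 Male Sprague–Dawley rats (200–250 g), 3 per route. IV bolus at 1 mg/kg, 1 mg/mL in 40:60 dimethylacetamide/saline; oral gavage at 5 or 10 mg/kg, 5 mg/mL in 1% methyl cellulose, 0.1% Tween 80 in water. Serial blood at 0.02–24 h (ten points) into heparin, spun at 4 °C, plasma frozen; acetonitrile protein precipitation, ESI LC-MS/MS with matrix curve and internal standards.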

[12] = Thermodynamic solubility in PBS at 1 to 100 uM at pH 7.4 by HPLC-UV method; assay type: physicochemical; conditions: dose 1-100 µM, read-out: Therm_solubility
[13] = Apparent permeability across apical to basolateral side in MDCK-MDR1 cells at 10 uM measured at 60 mins by LC-MS/MS analysis; assay type: ADME, cell-based, Canis lupus familiaris; conditions: dog
[14] = Oral bioavailability in Sprague-Dawley rat at 10 mg/kg administered via gavage measured after 0.02 to 24 hrs by tandem liquid chromatography/mass spectrometry; assay type: ADME, organism-based; conditions: in vivo, time 0.02-24 hrs; in short: as §3
[15] = Volume of distribution at steady state in CD1 mouse at 1 mg/kg, iv measured after 0.083 to 24 hrs by UHPLC-TOF method; assay type: ADME, organism-based; conditions: in vivo, time 0.083-24 hrs, read-out: Vdss; in short: as §1
[16] = Half life in CD1 mouse at 1 mg/kg, iv measured after 0.03 to 24 hrs by UHPLC-TOF method; assay type: ADME, organism-based; conditions: in vivo, time 0.03-24 hrs
[17] = Clearance in Sprague-Dawley rat at 1 mg/kg, iv administered […] measured after 0.02 to 24 hrs by tandem liquid chromatography/mass spectrometry; assay type: ADME, organism-based; conditions: in vivo, time 0.02-24 hrs
[18] = Intrinsic clearance in Beagle dog liver microsomes preincubated followed by NADPH addition and measured up to 45 mins by LC-MS/MS analysis; assay type: ADME, Canis lupus familiaris, Microsome
[19] = Clearance in CD1 mouse at 1 mg/kg, iv measured after 0.083 to 24 hrs by UHPLC-TOF method; assay type: ADME, organism-based; conditions: in vivo, time 0.083-24 hrs
[20] = Intrinsic clearance in Sprague-Dawley rat liver microsomes preincubated followed by NADPH addition and measured up to 45 mins by LC-MS/MS analysis; assay type: ADME, Microsome
[21] = Tmax in Sprague-Dawley rat at 10 mg/kg, po measured after 0.02 to 24 hrs by UHPLC-TOF method; assay type: ADME, organism-based; conditions: Sprague-Dawley, in vivo, time 0.02-24 hrs, read-out: Tmax
[22] = Apparent permeability across basolateral side to apical side in MDCK-MDR1 cells at 10 uM measured at 60 mins by LC-MS/MS analysis; assay type: ADME, cell-based, Canis lupus familiaris; conditions: dog
[23] = Cytotoxicity against African green monkey Vero cells by MTT assay; assay type: cell-based; conditions: chlorocebus sabaeus; in short: as §2
[24] = Protein binding in human plasma assessed as unbound fraction at 5 uM by LC-MS/MS analysis based equilibrium dialysis method; assay type: ADME, cell-free
[25] = Protein binding in dog plasma assessed as unbound fraction at 5 uM by LC-MS/MS analysis based equilibrium dialysis method; assay type: ADME, cell-free, Canis lupus familiaris
[26] = Intrinsic clearance in rat hepatocytes assessed per million cells at 3 uM measured up to 60 mins by LC-MS/MS analysis; assay type: ADME, cell-based, Hepatocyte; conditions: read-out: CLH
[27] = Protein binding in rat plasma assessed as unbound fraction at 5 uM by LC-MS/MS analysis based equilibrium dialysis method; assay type: ADME, cell-free
[28] = system: Human orthopneumovirus; assay: Antiviral activity against Respiratory syncytial virus A2 infected in African green monkey Vero cells by Plaque reduction assay; assay type: functional, organism-based
[29] = Half life in Sprague-Dawley rat liver microsomes preincubated followed by NADPH addition and measured up to 45 mins by LC-MS/MS analysis; assay type: ADME, Microsome
[30] = Half life in human liver microsomes preincubated followed by NADPH addition and measured up to 45 mins by LC-MS/MS analysis; assay type: ADME, Microsome
[31] = Half life in Beagle dog liver microsomes preincubated followed by NADPH addition and measured up to 45 mins by LC-MS/MS analysis
[32] = Kinetic solubility of compound in PBS at 200 uM at pH 7.4 by LC-MS/LC-UV analysis; assay type: physicochemical; conditions: read-out: Kinetic_solubility
In short: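 Compound added from DMSO into PBS pH 7.4; precipitation measured across a range of concentrations.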

[33] = Apparent permeability of compound in wild type MDCK at 10 uM incubated for 1 hr by LC-MS/MS assay; assay type: ADME, Canis lupus familiaris; conditions: dog

Row | SMILES | intrinsic clearance (CLint) [1] [µL/min] | Cmax [6] [ng/mL] | Vd [11] [L/kg] | solubility thermodynamic [12] [µM] | bioavailability [14] [%] | clearance [17] [mL/min/kg] | intrinsic clearance [18] [µL/min] | Microsomal intrinsic clearance [20] [µL/min] | CC50 [23] [nM] | fraction unbound at 5 µM [24] | fraction unbound at 5 µM [25] | fraction unbound at 5 µM [27] | EC50 [28] [nM] | other results
1 | NCc1ccc2c(c1)nc(CN1C(=O)C3(CC3)c3cccc(F)c31)n2CCCC(F)(F)F | 2.9 | 44.3 | 11 | 1180 (≈ 526 µg/mL) | 13.8 | 209 | 2 | 0.7 | – | – | – | – | – | half-life [2]: 0.8 h; Tmax [3]: 2 h; Cmax [4]: 44.3 ng/mL; Cmax [5]: 110 ng/mL; bioavailability [7]: 12.9%; CC50 [8]: > 25000 nM; efflux ratio at 1 h, 10 µM ([9]; MDCK-MDR1): 7.5; EC50 [10]: 2.3 nM; Papp A→B at 1 h, 10 µM ([13]; MDCK-MDR1): 0.4 ×10⁻⁶ cm/s; Vd [15]: 11.3 L/kg; half-life [16]: 2.4 h; clearance [19]: 76 mL/min/kg; Tmax [21]: 2.1 h; Papp B→A at 1 h, 10 µM [22]: 2.7 ×10⁻⁶ cm/s
2 | CC(C)CCn1c(CN2C(=O)C3(CC3)c3ccc(F)cc32)nc2cc(CN)ccc21 | 50.7 | 44.2 | 54.3 | 176 (≈ 71.7 µg/mL) | 25 | 174 | 6.23 | 45 | 3000 | 0.184 | 0.151 | 0.333 | 0.8 | Ratio ([9]; mdck-mdr1, 1 h, 10 µM): 88; Papp ([13]; mdck-mdr1, 1 h, 10 µM): 0.75 10^-6 cm/s; hepatocyte CLint at 3 µM [26]: 43.1 µL/min/1e6 cells
3 | CC(C)CCn1c(CN2C(=O)C3(CCCC3)c3ccncc32)nc2cc(CN)ccc21 | 488 | – | – | – | – | – | < 28 | < 31 | 23100 | 0.17 | 0.14 | 0.24 | 310 | half-life [29]: > 1.48 h; half-life [30]: 6 min; half-life [31]: > 1.67 h; solubility kinetic at 200 µM [32]: 160 µM (≈ 66.8 µg/mL); Papp at 1 h, 10 µM [33]: 11 ×10⁻⁶ cm/s
